Assay [1] deals with T1, Orexin receptor type 2 (Homo sapiens) (UniProt O43614).
T1 sequence (whole entry): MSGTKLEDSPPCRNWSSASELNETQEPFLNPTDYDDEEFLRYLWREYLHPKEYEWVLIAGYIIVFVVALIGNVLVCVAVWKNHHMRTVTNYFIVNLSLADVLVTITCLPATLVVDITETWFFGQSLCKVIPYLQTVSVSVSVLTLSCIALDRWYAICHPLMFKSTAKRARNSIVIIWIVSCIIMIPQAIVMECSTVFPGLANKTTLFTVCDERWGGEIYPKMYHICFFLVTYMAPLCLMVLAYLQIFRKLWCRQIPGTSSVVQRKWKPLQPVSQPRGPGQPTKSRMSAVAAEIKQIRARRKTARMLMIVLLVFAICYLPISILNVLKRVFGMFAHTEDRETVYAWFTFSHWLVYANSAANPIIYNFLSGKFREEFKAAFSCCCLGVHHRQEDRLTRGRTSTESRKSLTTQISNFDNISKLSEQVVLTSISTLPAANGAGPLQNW
Briefly: Agonist activity at human OX2 receptor expressed in […] assessed as induction of Ca2+ elevation at 10 uM after 30 mins by FLIPR calcium 4 assay relative to orexin-A. It counts as functional, cell-based. The procedure, abridged: (§1)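 CHO-hOX1 or CHO-hOX2 cells plated overnight at 1.5 × 10^4 cells/well, loaded with Calcium 4 dye in HBM + probenecid for 60 min at 37 °C. Fluorescence read at 485/525 nm, 37 °C. 30 s baseline, then compound at 10 μM (tested twice in validation; thrice at 1 and 10 μM in quadruplicate in characterization). Response expressed as % of orexin-A maximal response; background response measured within each experiment.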

The target of assay [2] is T1, Orexin receptor type 2 (Homo sapiens). The conditions noted are these: CHO, at 10 µM.
The target is the same in assay [3]. Briefly: Agonist activity at human OX2 receptor expressed in […] assessed as induction of Ca2+ elevation at 10 uM after 30 mins by FLIPR back ground response. It counts as functional, cell-based. In outline: as §1
The target in assay [4] is T2, Orexin/Hypocretin receptor type 1 (Homo sapiens) (UniProt O43613).
T2 sequence (whole entry): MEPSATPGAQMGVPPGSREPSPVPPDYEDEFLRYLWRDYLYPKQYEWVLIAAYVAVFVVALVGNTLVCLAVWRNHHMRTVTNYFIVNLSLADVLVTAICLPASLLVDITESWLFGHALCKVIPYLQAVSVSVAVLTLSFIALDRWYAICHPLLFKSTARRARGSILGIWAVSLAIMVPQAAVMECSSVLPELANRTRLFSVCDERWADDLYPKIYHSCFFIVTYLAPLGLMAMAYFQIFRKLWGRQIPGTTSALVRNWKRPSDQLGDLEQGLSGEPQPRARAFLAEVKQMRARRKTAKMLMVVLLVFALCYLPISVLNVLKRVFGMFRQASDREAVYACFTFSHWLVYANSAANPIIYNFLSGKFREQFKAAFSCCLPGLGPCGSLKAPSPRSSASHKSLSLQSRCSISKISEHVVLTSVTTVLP
Briefly: Agonist activity at human OX1 receptor expressed in CHO cells assessed as induction of Ca2+ elevation at 5 uM after 2 mins by FLIPR calcium 4 assay relative to orexin-A. Type of assay: functional, cell-based. In outline: (§2)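 Screening in CHO-hOX1 or CHO-hOX2 cells loaded with Calcium 4 dye in HBM (137 mM NaCl, 20 mM Hepes, 1 mM CaCl2, pH 7.4) + probenecid. Fluorescence at 485/525 nm, 37 °C. 30 s baseline, compound added to 5 μM final and read for 120 s; the delayed response was read 30 min after addition for 30 s. Tested once in triplicate; % of full orexin-A activation.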

Assay [5] has as its target T1, Orexin receptor type 2 (Homo sapiens). As to the kind of experiment: Agonist activity at human OX2 receptor expressed in CHO cells assessed as induction of Ca2+ elevation at 5 uM after 2 mins by FLIPR calcium 4 assay relative to orexin-A. It counts as functional, cell-based. The procedure, abridged:
as §2

The target of a further assay is T3, Orexin receptor type 2 (Homo sapiens, UniProt O43614).
T3 sequence (O43614 whole entry): T1 sequence (whole entry)
Briefly: Displacement of [125I]-orexin A from human OX2 receptor expressed in […] after 90 mins by scintillation counting. In outline: (§3)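 Intact CHO-hOX1 or CHO-hOX2 cells in HBM + 0.1% stripped BSA + 30 μM dyngo 4a, preincubated 10 min (10 μM antagonist used to define nonspecific binding). 0.05 nM [125I]-orexin-A added with compound (10 nM–100 μM, 10-fold series). Incubated 90 min at room temperature, wells dried, scintillation counted. At least three experiments; IC50/Ki by nonlinear fitting.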
(Displacement assays read how much labelled ligand stays bound in the presence of the test substance.)

In assay [6] the target is T2, Orexin/Hypocretin receptor type 1 (Homo sapiens). As to the kind of experiment: Displacement of [125I]-orexin A from human OX1 receptor expressed in […] at 10 uM after 90 mins by scintillation counting.
Assay [7] has the same target. Briefly: Agonist activity at human OX1 receptor expressed in […] assessed as induction of Ca2+ elevation at 10 uM after 30 mins by FLIPR back ground response. It counts as functional, cell-based. In outline: as §1
Another assay relates to CHO. As to the kind of experiment: Induction Ca2+ levels in CHO cells at 1 uM by FLIPR calcium 4 assay. It counts as functional, cell-based. The conditions noted are these: Cricetulus griseus. The procedure, abridged: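 Control CHO cells lacking orexin receptors, loaded with Calcium 4 dye in HBM + probenecid for 60 min at 37 °C. Compound added (1 and 10 μM) and the Ca2+ fluorescence response read at 485/525 nm at 37 °C.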

For assay [8], the target named is T2, Orexin/Hypocretin receptor type 1 (Homo sapiens). As to the kind of experiment: Agonist activity at human OX1 receptor expressed in CHO cells assessed as induction of Ca2+ elevation at 5 uM after 30 mins by FLIPR calcium 4 assay relative to orexin-A. It counts as functional, cell-based. The procedure, abridged: as §2
The target is the same in assay [9]. Briefly: Agonist activity at human OX1 receptor expressed in […] assessed as induction of Ca2+ elevation at 10 uM after 30 mins by FLIPR calcium 4 assay relative to orexin-A. Type of assay: functional, cell-based. The procedure, abridged: as §1
The species named for the next assay is Homo sapiens. Briefly: Ratio of Ki for human OX1 receptor expressed in […] to Ki for human OX2 receptor expressed in […] by [125I]-orexin A displacement assay. Type of assay: cell membranes. In outline:
as §3

Activity calls are given as the source filed them. The calls are words filed in the database; no cut-off is given here.

For `COC(=O)CN(C(C)=O)C(c1ccccc1)c1cc(Br)ccc1NC(=O)c1ccccc1Cl` (stereo not drawn), the Activity in [1] was 1 to 3.7%; in [9], 7.3%. The inhibition in assay [2] and in [6] was above 70% each time. Besides, the fold change (FC) was 1.4 to 2.2 in [3] and 3.4 in [7]. Also, the outcome in [4], in assay [5] and in [8] was Active. Further, the IC50 (commonly the concentration at which inhibition is half-maximal) on Orexin receptor type 2 was 1700 nM. On Orexin receptor type 2, the Ki (usually the equilibrium dissociation constant of an inhibitor or competing ligand from its target) was determined as 2500 nM. Moreover, the outcome in the assay with CHO was inactive. Moreover, the Ratio Ki in the assay filed under Homo sapiens was 10.
